This is a sample that favours compounds with a hit; in the whole collection about 2.1% have one here.
EBI2 antag: antagonists of human EBI2 receptor | inhibition, % at 5 µM | EBI2 beta-arrestin recruitment, luminescence, 7a,25-OHC stimulated | P32249 | actives 0.81% (n = 360,000) | AID 651636; in the data active = inhibition above about 38%;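 note: enzyme fragment complementation signal reports receptor beta-arrestin coupling in cells; 0% = agonist plus DMSO wells and 100% = wells without agonist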
APJ ag: APJ receptor agonism; P35414; CHO-K1 APJ PathHunter beta-arrestin, luminescence; 0% DMSO wells, 100% apelin; AID 2520; activation, % at 20 µM; actives 0.11% (n = 330,000);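 active = activation more than six SD over the plate average, tested at 20 µM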;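 note: 0% = DMSO alone and 100% = apelin-13 at 10 nM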
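Assay system: CHO-K1 APJ beta-arrestin complementation cell line / Compound: single test compound dose, 20 µM final, 1% DMSO / Times: overnight seeding, 90 min compound at 25 °C, 1 h detection / Technique: beta-gal luminescence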
APJ antagonist: antagonists of human APJ apelin receptor. P35414. CHO-K1 APJ beta-arrestin complementation, luminescence. inhibition, % at 20 µM. actives 0.32% (n = 330,000);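 active = inhibition above about 40% at 20 µM, limit read from the data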;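 note: cells challenged with 10 nM apelin-13 agonist together with compound; plate controls were apelin-13 plus DMSO wells for no effect and DMSO wells lacking apelin-13 for full effect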
CCR6 antag: blocks CCL20-driven beta-arrestin recruitment at human CCR6; P51684; CHO-K1 CCR6 PathHunter beta-arrestin, luminescence, CCL20-stimulated; inhibition, % at 20 µM; actives 0.49% (n = 340,000);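 active = compounds whose inhibition of the agonist-driven luminescence signal at 20 µM reaches about 50%, limit read from the data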;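 note: cells stimulated with CCL20 at 14 nM final; plate controls were DMSO with CCL20 for no effect and DMSO without agonist for full effect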
CXCR6 inh: inhibitors of human CXCR6 receptor; inhibition, % at 20 µM; CHO-K1 PathHunter CXCR6 beta-arrestin, luminescence; O00574; actives 0.36% (n = 360,000); in the data active = inhibition above about 34%, passing the limit was not always enough;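 note: antagonist mode with CXCL16 agonist at 10 nM final; 0% = 10 nM CXCL16 with DMSO and 100% = unstimulated wells without agonist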
Target sequence (O00574 whole entry, looked up): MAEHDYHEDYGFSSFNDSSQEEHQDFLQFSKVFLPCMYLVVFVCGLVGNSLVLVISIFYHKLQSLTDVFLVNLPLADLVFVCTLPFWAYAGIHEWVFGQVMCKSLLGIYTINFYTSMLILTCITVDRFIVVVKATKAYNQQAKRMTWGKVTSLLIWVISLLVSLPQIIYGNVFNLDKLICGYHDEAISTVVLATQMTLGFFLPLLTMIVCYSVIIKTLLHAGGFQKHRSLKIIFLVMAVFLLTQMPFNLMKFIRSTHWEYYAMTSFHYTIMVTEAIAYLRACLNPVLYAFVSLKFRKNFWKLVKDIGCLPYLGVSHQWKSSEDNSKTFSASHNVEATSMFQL
HTR2A ag: agonists of mouse serotonin 5-HT2A receptor (HTR2A); AID 624169; activation, % at 7.6 µM; P35363; CHO-K1 mHTR2A beta-arrestin complementation, luminescence; percent of 30 µM serotonin response; actives 0.66% (n = 360,000);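 active = activation above a run cutoff, the mean activation of all tested compounds plus 3 SD, cut at about 14% in these data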;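 note: 0% = plate median of compound wells and 100% = 30 µM serotonin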
* hit, by the source's call; nt = not tested or not shown.

SMILES	EBI2 antag	APJ ag	APJ antagonist	CCR6 antag	CXCR6 inh	HTR2A ag
N#Cc1ccc(Nc2nc(-c3ccccc3)c(C(=O)c3ccccc3)s2)cc1	40	nt	nt	nt	-3	5
COc1ccc(-c2nc3c(c4nnc(SC(C)C(=O)Nc5ccc(C)cc5)n24)COC(C)(C)C3)cc1 (stereo not given)	11	-1	2	2	-1	4
CCNC(=S)N=Nc1c(O)[nH]c2ccc([N+](=O)[O-])cc12	10	-5	38	42	21	3
S=C(NCC1CCCO1)NC1CC1 (stereo not given)	-1	-1	-12	2	8	1
O=[N+]([O-])c1ccc(N=Nc2c(Cl)cc(O)cc2Cl)cc1	5	nt	nt	74*	44*	8
O=C(NC1CCCCCC1)C1CCCN(S(=O)(=O)c2cnc[nH]2)C1 (stereo not given)	-5	-2	-7	2	-1	24*
N#CC(C#N)=C1C=CC=CN1/C(=C\c1ccco1)C(=O)c1ccc(Cl)cc1	74*	nt	nt	117*	103*	-2
O=C1C(SCCO)=C(SCCO)C(=O)c2ccccc21	20	19	24	108*	103*	-14
NC(=O)C1CCN(CC(=O)Nc2ccc3c(c2)OCCO3)CC1	-8	-3	-4	9	4	-2
CCOC(=O)Cn1c(=O)c(-c2ccccc2NCc2ccccc2)nc2ccccc21	9	-5	22	-16	16	1
CCC(C)C1=CC(=Nc2c(C)n(C)n(-c3ccccc3)c2=O)C=C(C(C)CC)C1=O (stereo not given)	33	-6	9	51*	33	-1
O=c1[nH]c(Cc2ccccc2Cl)nc2ccccc12	-1	0	9	-1	0	2
Cc1c(C(=O)Nc2nccs2)sc2nc(-c3cccs3)cc(C(F)(F)F)c12	-13	-6	29	53*	33	-2
COc1cccc(N2CCN(Cc3cccnc3)CC2)c1	3	3	3	1	-1	2
CC(C)CC1(C)CNC(=O)NC1	-5	nt	nt	-7	-6	2
Oc1[nH]c2ccc(Br)cc2c1N=NC(=S)N1CCOCC1	42*	-10	10	30	8	-11
CCCc1sc(N/N=C/c2ccccn2)nc1-c1ccc(F)cc1	17	-6	18	69*	37	-2
Cc1[nH]n(-c2ccccc2)c(=O)c1N=Nc1c(O)cc(S(=O)(=O)N(C)C)c2ccccc12	-38	-10	30	68*	24	5
COc1ccc(NC(=O)N2CCCC(c3nc(-c4ccc(C(C)C)cc4)no3)C2)cc1 (stereo not given)	72*	3	-24	4	10	0
Cn1c(N)c(C(=O)c2cc(-c3ccccn3)nc3ccccc23)c(=O)[nH]c1=O	-1	4	56*	-1	4	-5
CCCN1C(=O)/C(=C/c2ccco2)SC1=Nc1ccc(OC)cc1	15	4	11	36	10	0
CC(=O)c1ccc(N=Nc2ccc(C)cc2)cc1	9	-5	27	15	12	-5
COc1cccc(/C=N/NC(=O)CNC(=O)COc2ccccc2)c1O	5	2	-4	-5	-9	-2
Cc1cc(OCC(=O)N2CCCCCC2)ccc1[N+](=O)[O-]	-1	-2	9	10	3	5
CCCCn1c(N)c(N(CCC(C)C)C(=O)C2=NN(c3cc(C)ccc3C)C(=O)CC2)c(=O)[nH]c1=O	-15	3	13	-7	-2	0
SMILES	EBI2 antag	APJ ag	APJ antagonist	CCR6 antag	CXCR6 inh	HTR2A ag
COc1ccc(NC(=S)Nc2ccc(Oc3ccccc3)cc2)cc1	14	-3	30	12	-3	-6
O=c1c2ccccc2n2c(-c3ccc(F)cc3)nnc2n1Cc1ccccc1	-6	2	3	2	7	-2
CCOc1ccc(S(=O)(=O)N2CCN(S(=O)(=O)c3ccc(C(C)=O)cc3)CC2)cc1	8	-2	8	10	-3	-6
O=C(Nc1ccc(N2CCN(C(=O)c3cccs3)CC2)cc1)c1ccco1	10	1	15	7	-6	6
COC(=O)C1=C(C(=O)OC)SC(=C2C(=S)C(C)(C)N(C(=O)C(C)C)c3ccccc32)S1	31	-5	29	53*	32	2
CCOc1ccc(NC(=S)Nc2ccc3nsnc3c2)cc1	53*	-3	-3	21	-3	0
CC(NC(=O)c1cc(F)c(F)c(F)c1F)c1ccc(-n2ccnc2)cc1 (stereo not given)	-17	11	0	7	-6	3
Cc1cc(NC(=O)CSc2nc3sc(C)c(C)c3c(=O)n2C2CCCC2)no1	1	1	5	-10	-1	17*
COc1ccc(-c2c(-c3cc(OC)cc(OC)c3)n(C)c3ccc(-c4cc(F)cc(OC)c4)cc23)cc1	-2	-3	6	14	-2	-3
COc1cc(C(=O)Nc2ccc3c(c2)Cc2ccccc2-3)cc(OC)c1OC	3	0	6	14	-7	0
CCOC(=O)/C(=C/c1ccc(N2CCC(c3ccccc3)=N2)cc1)C(C)=O	49*	nt	nt	24	3	-1
O=C(/C=C/c1ccccc1)NNc1ccc(Cl)cc1	4	-8	62*	12	7	-3
C#CCN(C[C@@H]1[C@@H](OC(=O)NCc2ccccc2F)[C@@H](OC(=O)NCc2ccccc2F)Cn2c(=O)ccc(=O)n21)S(=O)(=O)c1ccc(C)cc1	55*	nt	nt	nt	-1	2
COc1ccc(S(=O)(=O)N2CCCC2CNC(=O)C(=O)NCCc2ccccc2)cc1 (stereo not given)	8	5	11	-7	-4	2
Cc1ccccc1N1C(=O)CC(Sc2nnc(-c3ccccc3)o2)C1=O (stereo not given)	1	-2	6	nt	52*	-7
CSc1ncccc1C(=O)OCC(=O)c1cc2ccccc2o1	4	-12	22	50*	34	2
O=C(Nc1cccc(C(F)(F)F)c1)Oc1ccc(Cl)c2cccnc12	5	nt	nt	77*	60*	-4
O=C1COc2ccccc2N1Cc1c(F)cccc1Cl	0	-2	16	11	4	2
CCCCNC(=O)COC(=O)c1cc(Br)ccc1Cl	-4	-3	16	18	6	3
CCCC(=O)N1CCC1(C)C(=O)NS(=O)(=O)c1cccc(F)c1 (stereo not given)	-1	nt	nt	nt	4	1
Cc1ncsc1CCOC(=O)C12CC3CC(CC(C3)C1)C2	-8	-1	1	-3	-7	16*
CCOC(=O)c1c(N2C(=O)C=CC2=O)sc(C)c1C	1	1	-5	nt	61*	1
COc1ccc(NC(=O)Cn2nnc(-c3ccccc3N)n2)cc1OC	-13	-1	16	-2	3	2
Oc1ccc(/C=N/Nc2cc(N3CCCC3)nc(N3CCCC3)n2)cc1	55*	-4	1	5	-2	-4

Source: PubChem
